PubChem BioAssay AID493097 (Broad Institute, 2011)
Active and inactive are the calls of the source.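 Rule for the calls: active = falling signal with a fitted half-maximal concentration at most ten times the top valid dose; inconclusive = flat fit with 30 to 70 percent inhibition, or a poor fit; inactive = the rest.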

System: Vibrio harveyi BB721 constitutive QS, luminescence, 9 h
Test: constitutive quorum sensing luminescence reduction – strain BB721, dry powder, set 4, counter-screen for LuxS inhibitor project, dose response (AID 493097)
Details: not given
How it was run: (§1)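 Incubation: 9 h exposure, 30 °C / System: V. harveyi BB721, constitutive-on quorum sensing / Amount: bacteria seeded at starting optical density OD600 0.0005 / Medium: AB (autoinducer bioassay) growth medium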

| SMILES | AC50 [µM] |
| --- | --- |
| O=S(=O)(Nc1ccccn1)c1ccc(Oc2ccccc2)cc1 | 15.5 |
| O=C1C=C/C(=C/Br)O1 | 3.92 |
| Cn1cnc(S(=O)(=O)Nc2ccc(OC(F)(F)F)cc2)c1 | 14.1 |
| O=S(=O)(Nc1cccnc1)c1ccc(Oc2ccccc2)cc1 | 0.775 |
| C=Cn1c(C(=O)O)ccc1-c1ccc(CC)cc1 | 13.1 |

System: not listed separately
Test: as above
Details: Vibrio harveyi BB721 constitutive QS, luminescence, 9 h; at 16 µM (top of the series)
How it was run: as §1

| SMILES | activity change, negative = inhibition |
| --- | --- |
| CN(C)C(=O)c1ccccc1NS(=O)(=O)c1cn(C)cn1 | 8.65% (inactive) |
| Cc1ccccc1NS(=O)(=O)c1cn(C)cn1 | 5.69% (inactive) |
| Cn1cnc(S(=O)(=O)Nc2ccccc2F)c1 | 6.38% (inactive) |
| Cn1cnc(S(=O)(=O)Nc2ccccc2Cl)c1 | 12.3% (inactive) |
| COc1ccccc1NS(=O)(=O)c1cn(C)cn1 | -0.736% (inactive) |
| CC(=O)Nc1ccccc1NS(=O)(=O)c1cn(C)cn1 | 6.64% (inactive) |
| CCc1ccc(-c2ccc(C(=O)O)n2C)cc1 | -7.36% (inactive) |
